In ChEMBL document CHEMBL4152275, “Discovery of novel small molecule TLR4 inhibitors as potent anti-inflammatory agents” (Eur J Med Chem, 2018):
One block for each compound: values may come before it.

Experiments:
Toll-like receptor 4 [1] = target: T1, Toll-like receptor 4 (Homo sapiens, UniProt O00206); assay: Antagonist activity at human TLR4 expressed in HEK blue cells coexpressing MD-2/CD14 assessed as inhibition of LPS-induced NF-kappaB activation-mediated SEAP production after 24 hrs; type: cell-based
T1 sequence (O00206 whole entry): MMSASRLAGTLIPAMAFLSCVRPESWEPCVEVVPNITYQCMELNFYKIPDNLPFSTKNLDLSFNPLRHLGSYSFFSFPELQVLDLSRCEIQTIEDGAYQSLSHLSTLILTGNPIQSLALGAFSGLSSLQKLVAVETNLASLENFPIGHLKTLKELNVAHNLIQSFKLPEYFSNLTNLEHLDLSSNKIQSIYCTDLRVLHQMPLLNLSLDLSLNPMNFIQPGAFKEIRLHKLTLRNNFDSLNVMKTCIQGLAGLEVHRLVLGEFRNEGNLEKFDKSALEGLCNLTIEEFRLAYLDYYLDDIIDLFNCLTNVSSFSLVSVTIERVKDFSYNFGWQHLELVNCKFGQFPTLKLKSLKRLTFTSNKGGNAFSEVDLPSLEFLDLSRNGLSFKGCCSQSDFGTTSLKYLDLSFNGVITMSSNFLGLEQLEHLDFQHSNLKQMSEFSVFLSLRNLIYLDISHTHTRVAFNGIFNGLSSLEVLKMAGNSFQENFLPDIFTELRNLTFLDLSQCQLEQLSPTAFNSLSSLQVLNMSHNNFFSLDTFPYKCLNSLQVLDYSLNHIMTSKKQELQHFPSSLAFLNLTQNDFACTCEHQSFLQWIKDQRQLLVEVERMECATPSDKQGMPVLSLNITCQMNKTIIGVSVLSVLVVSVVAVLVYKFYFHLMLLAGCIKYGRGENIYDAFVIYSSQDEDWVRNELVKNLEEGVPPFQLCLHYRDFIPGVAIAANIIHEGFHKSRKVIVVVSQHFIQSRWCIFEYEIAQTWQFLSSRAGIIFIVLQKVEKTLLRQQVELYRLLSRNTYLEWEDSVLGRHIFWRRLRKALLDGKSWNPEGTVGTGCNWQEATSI
How it was run: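 HEK293 cells stably carrying human TLR4, MD-2, CD14 and an NF-κB-inducible SEAP reporter were seeded at 4×10^4/well, grown 24 h, then switched to unsupplemented DMEM. Cells were treated with 20 ng/mL LPS plus compound (1.56–100 µM; from 10 mM DMSO stocks) for 24 h. Supernatant SEAP was read with QUANTI-Blue at OD620 after 15–30 min at 37°C. Two independent experiments in triplicate.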

HCN2 channel [2] = assay: Inhibition of HCN2 (unknown origin) expressed in COS7 cells assessed as amplitude of inward current (I/I0 ratio) at 10 uM at -40 mV holding potential by pach clamp electrophysiology assay; conditions: Homo sapiens
HCN4 channel [3] = assay: Inhibition of HCN4 (unknown origin) expressed in COS7 cells assessed as amplitude of inward current (I/I0 ratio) at 10 uM at -40 mV holding potential by pach clamp electrophysiology assay; conditions: Homo sapiens
[4] = target: T2, Toll-like receptor 4 (Mus musculus) (UniProt Q9QUK6); assay: Antagonist activity at TLR4 in mouse RAW264.7 cells assessed as inhibition of LPS-induced NO production after 24 hrs by Griess assay; type: cell-based
T2 sequence (whole entry): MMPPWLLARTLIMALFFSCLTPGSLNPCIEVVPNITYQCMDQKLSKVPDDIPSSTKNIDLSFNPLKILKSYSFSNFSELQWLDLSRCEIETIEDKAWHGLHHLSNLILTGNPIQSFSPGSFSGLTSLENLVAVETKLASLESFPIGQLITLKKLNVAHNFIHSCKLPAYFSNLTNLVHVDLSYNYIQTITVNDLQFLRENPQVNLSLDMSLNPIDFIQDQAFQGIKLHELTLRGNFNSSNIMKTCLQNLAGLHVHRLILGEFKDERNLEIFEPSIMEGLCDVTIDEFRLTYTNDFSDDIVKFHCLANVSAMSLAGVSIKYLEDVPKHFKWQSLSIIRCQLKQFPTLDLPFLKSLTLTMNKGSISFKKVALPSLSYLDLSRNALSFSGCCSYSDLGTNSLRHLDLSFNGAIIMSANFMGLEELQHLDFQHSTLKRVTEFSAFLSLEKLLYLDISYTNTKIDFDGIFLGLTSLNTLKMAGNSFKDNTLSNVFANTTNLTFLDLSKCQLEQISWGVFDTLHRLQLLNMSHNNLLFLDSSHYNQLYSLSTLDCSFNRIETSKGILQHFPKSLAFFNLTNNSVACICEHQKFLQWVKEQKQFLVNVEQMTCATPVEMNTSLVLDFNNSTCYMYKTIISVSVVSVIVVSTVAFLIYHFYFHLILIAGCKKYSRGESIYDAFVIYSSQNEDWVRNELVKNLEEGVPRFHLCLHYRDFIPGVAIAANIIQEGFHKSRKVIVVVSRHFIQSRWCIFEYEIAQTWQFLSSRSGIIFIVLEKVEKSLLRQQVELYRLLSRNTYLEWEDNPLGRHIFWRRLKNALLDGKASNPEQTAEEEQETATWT
How it was run: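 RAW264.7 or BV-2 cells were seeded at 50,000/well in DMEM + 10% FBS with penicillin/streptomycin and pre-incubated 24 h at 37°C, 5% CO2. Medium was replaced with unsupplemented DMEM. Cells were treated with 40 ng/mL LPS plus graded compound for 24 h. Supernatant nitrite was read by Griess reaction (sulfanilic acid/phosphoric acid, then naphthylethylenediamine, 10 min each) against a nitrite standard.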

Toll-like receptor 4 [5] = target: T1, Toll-like receptor 4; assay: Antagonist activity at TLR4 in human PBMC assessed as inhibition of LPS-induced TNFalpha production at 20 uM after 24 hrs by ELISA relative to control; type: cell-based
How it was run: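 Human PBMC at 1×10^6 cells/well in RPMI 1640 were given compound with or without 10 ng/mL LPS for 24 h at 37°C, 5% CO2. Supernatants were frozen at −80°C, then TNF-α was quantified by sandwich ELISA against a recombinant human standard. Each sample was run in triplicate; three independent experiments, mean ± SD.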

[6] = Cytotoxicity against human HEK-Blue cells assessed as decrease in cell viability up to 100 uM after 24 hrs by CCK-8 assay; type: cell-based
How it was run: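 HEK-Blue hTLR4 cells were incubated with 40 ng/mL LPS and compound (0–100 µM) for 24 h. Viability was measured by CCK-8 absorbance at 450 nm.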

Toll-like receptor 4 [7] = target: T1, Toll-like receptor 4; assay: Antagonist activity at human TLR4 expressed in HEK blue cell lysates assessed as inhibition of LPS-induced TLR4 protein expression after 24 hrs by Western blot method
How it was run: (§1)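 HEK-Blue hTLR4 cells at 1×10^6/well were grown 24 h in DMEM + 10% FBS, then switched to unsupplemented DMEM. Cells were treated with 40 ng/mL LPS and compound (0–20 µM) for 24 h, then lysed on ice. Protein was measured by BCA, run on 10% SDS-PAGE and blotted to PVDF. Blots were probed with anti-TLR4 (overnight, 4°C) with ECL detection; GAPDH served as loading control.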

Toll-like receptor 4 [8] = target: T1, Toll-like receptor 4; assay: Antagonist activity at human TLR4 expressed in HEK blue cell lysates assessed as inhibition of LPS-induced TLR4 protein expression at 10 uM after 24 hrs by Western blot method relative to control; how it was run: as §1
[9] = target: Toll-like receptor 4 (Mus musculus) (UniProt Q9QUK6); assay: Antagonist activity at TLR4 in mouse BV2 cells assessed as inhibition of LPS-induced NO production after 24 hrs by Griess assay
HCN2 channel [10] = assay: Inhibition of HCN2 (unknown origin) expressed in COS7 cells assessed as change in half activation potential at 10 uM at -40 mV holding potential by pach clamp electrophysiology assay; conditions: Homo sapiens
HCN4 channel [11] = assay: Inhibition of HCN4 (unknown origin) expressed in COS7 cells assessed as change in half activation potential at 10 uM at -40 mV holding potential by pach clamp electrophysiology assay; conditions: Homo sapiens
HCN2 channel [12] = assay: Inhibition of HCN2 (unknown origin) expressed in COS7 cells assessed as Tdeact time at 10 uM at -40 mV holding potential measured at +50 mV by pach clamp electrophysiology assay (reference value: 66 +/- 4.2 milliseconds); conditions: Homo sapiens
HCN2 channel [13] = assay: Inhibition of HCN2 (unknown origin) expressed in COS7 cells assessed as Tact time at 10 uM at -40 mV holding potential measured at -120 mV by pach clamp electrophysiology assay (reference value: 242.9 +/- 24 milliseconds); conditions: Homo sapiens
HCN4 channel [14] = assay: Inhibition of HCN4 (unknown origin) expressed in COS7 cells assessed as Tdeact time at 10 uM at -40 mV holding potential measured at +50 mV by pach clamp electrophysiology assay (reference value: 92.9 +/- 9.5 milliseconds); conditions: Homo sapiens
HCN4 channel [15] = assay: Inhibition of HCN4 (unknown origin) expressed in COS7 cells assessed as Tact time at 10 uM at -40 mV holding potential measured at -120 mV by pach clamp electrophysiology assay (reference value: 780.9 +/- 59.2 milliseconds); conditions: Homo sapiens

IC50 (Toll-like receptor 4 [1]): Not Active
Structure (SMILES): C/N=C/c1cn(CC(O)COc2cccc3[nH]c4ccccc4c23)cn1 (stereo not given)

IC50 (Toll-like receptor 4 [1]): Not Active
Ratio (HCN2 channel [2]): 1
Ratio (HCN4 channel [3]): 0.82
Structure (SMILES): OC(CNc1ccc(F)cc1)COc1cccc2[nH]c3ccccc3c12 (stereo not given)

IC50 (Toll-like receptor 4 [1]; read-out: IC50): 51.5 µM
Structure (SMILES): Cc1ccc(OCCC(O)CN(C)Cc2c(C)nn(Cc3ccccc3Cl)c2C)cc1 (stereo not given)

IC50 (Toll-like receptor 4 [1]): Not Active
Structure (SMILES): CCOc1ccc(OCCC(O)CN(C)Cc2c(C)nn(Cc3ccccc3F)c2C)cc1 (stereo not given)

IC50 (Toll-like receptor 4 [1]; read-out: IC50): 12.4 µM
Structure (SMILES): OC(CNc1ccc2c(c1)-c1ccccc1C2)COc1cccc2[nH]c3ccccc3c12 (stereo not given)

IC50 (Toll-like receptor 4 [1]; read-out: IC50): 31.5 µM
Structure (SMILES): Cc1nn(Cc2ccccc2)c(C)c1CN(C)CC(O)COc1cccc2[nH]c3ccccc3c12 (stereo not given)

IC50 (Toll-like receptor 4 [1]; read-out: IC50): 12.4 µM
inhibition [4]: Dose-dependent effect
inhibition (Toll-like receptor 4 [5]): 80%
inhibition (Toll-like receptor 4 [7]): Dose-dependent effect
inhibition (Toll-like receptor 4 [8]): > 90%
inhibition [9]: Dose-dependent effect
V1/2 (HCN2 channel [10]): -21.4 mV
V1/2 (HCN4 channel [11]): -28.8 mV
Ratio (HCN2 channel [2]): 0.7
Ratio (HCN4 channel [3]): 0.5
TIME (HCN2 channel [12]): 1.47e-05 h
TIME (HCN2 channel [13]): 0.000248 h
TIME (HCN4 channel [14]): 2.22e-05 h
TIME (HCN4 channel [15]): 0.000597 h
Structure (SMILES): Cc1nn(Cc2ccccc2Cl)c(C)c1CN(C)CC(O)COc1cccc2[nH]c3ccccc3c12 (stereo not given)
Activity [6]: Non-Toxic

IC50 (Toll-like receptor 4 [1]): Not Active
Structure (SMILES): CCOc1ccc(OCCC(O)CN(C)Cc2c(C)nn(Cc3ccccc3Cl)c2C)cc1 (stereo not given)

IC50 (Toll-like receptor 4 [1]; read-out: IC50): 32.5 µM
Structure (SMILES): COc1ccccc1OCCNCC(O)CCOc1cccc2[nH]c3ccccc3c12 (stereo not given)

IC50 (Toll-like receptor 4 [1]): Not Active
Structure (SMILES): CCOc1ccc(OCCC(O)CNCCOc2ccccc2OC)cc1 (stereo not given)

IC50 (Toll-like receptor 4 [1]; read-out: IC50): 25.9 µM
Structure (SMILES): CCOc1ccc(OCCC(O)CN(C)Cc2c(C)nn(Cc3ccc(Cl)cc3)c2C)cc1 (stereo not given)

IC50 (Toll-like receptor 4 [1]; read-out: IC50): 54.6 µM
Structure (SMILES): CCOc1ccc(OCCC(O)CN(C)Cc2c(C)nn(Cc3ccccc3C)c2C)cc1 (stereo not given)

IC50 (Toll-like receptor 4 [1]; read-out: IC50): 34.2 µM
Ratio (HCN2 channel [2]): 0.73
Ratio (HCN4 channel [3]): 0.75
Structure (SMILES): CCOc1ccc(OCC(O)CN(C)Cc2c(C)nn(Cc3ccccc3Cl)c2C)cc1 (stereo not given)

IC50 (Toll-like receptor 4 [1]; read-out: IC50): 28.5 µM
Structure (SMILES): OC(CNc1ccc2ccccc2c1)COc1cccc2[nH]c3ccccc3c12 (stereo not given)

IC50 (Toll-like receptor 4 [1]; read-out: IC50): 21.7 µM
Structure (SMILES): OC(CNc1ccc(-c2ccccc2)cc1)COc1cccc2[nH]c3ccccc3c12 (stereo not given)

IC50 (Toll-like receptor 4 [1]; read-out: IC50): 34.6 µM
Structure (SMILES): Cc1nn(Cc2ccccc2F)c(C)c1CN(C)CC(O)COc1cccc2[nH]c3ccccc3c12 (stereo not given)

IC50 (Toll-like receptor 4 [1]; read-out: IC50): 15.1 µM
Structure (SMILES): Cc1nn(Cc2ccccc2Cl)c(C)c1CN(C)CC(O)CCOc1cccc2[nH]c3ccccc3c12 (stereo not given)

IC50 (Toll-like receptor 4 [1]; read-out: IC50): 55.4 µM
Structure (SMILES): Cc1nn(Cc2ccccc2Cl)c(C)c1CN(C)CC(O)CCOc1ccc(F)cc1 (stereo not given)

IC50 (Toll-like receptor 4 [1]): Not Active
Structure (SMILES): Cc1nn(Cc2ccccc2Cl)cc1CN(C)CC(O)COc1cccc2[nH]c3ccccc3c12 (stereo not given)

IC50 (Toll-like receptor 4 [1]; read-out: IC50): 21.1 µM
Structure (SMILES): O=C(c1ccccc1)c1cc(Cl)ccc1NCC(O)COc1cccc2[nH]c3ccccc3c12 (stereo not given)

IC50 (Toll-like receptor 4 [1]; read-out: IC50): 26 µM
Structure (SMILES): CCc1ccc(OCCC(O)CN(C)Cc2c(C)nn(Cc3ccccc3Cl)c2C)cc1 (stereo not given)

IC50 (Toll-like receptor 4 [1]): Not Active
Structure (SMILES): O=C1c2ccccc2C(=O)c2cc(NCC(O)COc3cccc4[nH]c5ccccc5c34)ccc21 (stereo not given)

IC50 (Toll-like receptor 4 [1]): Not Active
Structure (SMILES): CCOc1ccc(OCC(O)CNCCOc2ccccc2OC)cc1 (stereo not given)

IC50 (Toll-like receptor 4 [1]; read-out: IC50): 16.7 µM
Structure (SMILES): Cc1nn(Cc2ccccc2Cl)c(C)c1CN(C)CC(O)CCOc1ccc(C(C)(C)C)cc1 (stereo not given)

IC50 (Toll-like receptor 4 [1]; read-out: IC50): 33.2 µM
Structure (SMILES): COc1ccccc1OCCNCC(O)COc1cccc2[nH]c3ccccc3c12 (stereo not given) [CARVEDILOL]

IC50 (Toll-like receptor 4 [1]; read-out: IC50): 24.7 µM
Structure (SMILES): CCCc1ccc(OCCC(O)CN(C)Cc2c(C)nn(Cc3ccccc3Cl)c2C)cc1 (stereo not given)

IC50 (Toll-like receptor 4 [1]; read-out: IC50): 13.6 µM
Structure (SMILES): Cc1nn(Cc2ccc(Cl)cc2)c(C)c1CN(C)CC(O)COc1cccc2[nH]c3ccccc3c12 (stereo not given)
